# From ChEMBL document CHEMBL1128347, “Non-peptidic inhibitors of human leukocyte elastase. 4. Design, synthesis, and in vitro and in vivo activity of a series of beta-carbolinone-containing trifluoromethyl ketones” (J Med Chem, 1995)
# How the values were obtained:
# Neutrophil elastase = target: T1, Neutrophil elastase (Homo sapiens, UniProt P08246); assay: In vitro inhibitory activity against human leukocyte elastase (HLE) mediated hydrolysis of the synthetic substrate MeO-Suc-Ala-Ala-Pro-Val-pNA
# T1 sequence (P08246 whole entry): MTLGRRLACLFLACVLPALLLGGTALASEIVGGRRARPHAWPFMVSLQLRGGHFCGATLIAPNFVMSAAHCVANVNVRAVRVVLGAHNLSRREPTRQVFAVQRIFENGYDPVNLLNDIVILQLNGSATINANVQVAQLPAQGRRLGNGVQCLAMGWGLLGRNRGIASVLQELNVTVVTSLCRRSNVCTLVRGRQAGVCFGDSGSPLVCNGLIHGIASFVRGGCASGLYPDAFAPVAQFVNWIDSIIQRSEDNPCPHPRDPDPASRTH
# Chymotrypsinogen A [1] = target: T2, Chymotrypsinogen A (Bos taurus, UniProt P00766); assay: Inhibitory activity against bovine chymotrypsin; No inhibition at the highest concentration tested (>150 uM)
# [2] = Ratio of the Ki value towards bovine chymotrypsin to that of HLE.
# How it was run: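 Selectivity ratio computed as Ki against bovine pancreatic chymotrypsin divided by Ki against human leukocyte elastase. The elastase Ki came from inhibition of enzyme-catalysed hydrolysis of the chromogenic substrate MeOSuc-Ala-Ala-Pro-Val-pNA.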
# Chymotrypsinogen A [3] = target: T2, Chymotrypsinogen A; assay: Inhibitory activity against bovine chymotrypsin
# [4] = target: T3, Angiotensin-converting enzyme (Oryctolagus cuniculus, UniProt P12822); assay: Inhibitory activity against rabbit Angiotensin I converting enzyme
# T3 sequence (P12822 whole entry): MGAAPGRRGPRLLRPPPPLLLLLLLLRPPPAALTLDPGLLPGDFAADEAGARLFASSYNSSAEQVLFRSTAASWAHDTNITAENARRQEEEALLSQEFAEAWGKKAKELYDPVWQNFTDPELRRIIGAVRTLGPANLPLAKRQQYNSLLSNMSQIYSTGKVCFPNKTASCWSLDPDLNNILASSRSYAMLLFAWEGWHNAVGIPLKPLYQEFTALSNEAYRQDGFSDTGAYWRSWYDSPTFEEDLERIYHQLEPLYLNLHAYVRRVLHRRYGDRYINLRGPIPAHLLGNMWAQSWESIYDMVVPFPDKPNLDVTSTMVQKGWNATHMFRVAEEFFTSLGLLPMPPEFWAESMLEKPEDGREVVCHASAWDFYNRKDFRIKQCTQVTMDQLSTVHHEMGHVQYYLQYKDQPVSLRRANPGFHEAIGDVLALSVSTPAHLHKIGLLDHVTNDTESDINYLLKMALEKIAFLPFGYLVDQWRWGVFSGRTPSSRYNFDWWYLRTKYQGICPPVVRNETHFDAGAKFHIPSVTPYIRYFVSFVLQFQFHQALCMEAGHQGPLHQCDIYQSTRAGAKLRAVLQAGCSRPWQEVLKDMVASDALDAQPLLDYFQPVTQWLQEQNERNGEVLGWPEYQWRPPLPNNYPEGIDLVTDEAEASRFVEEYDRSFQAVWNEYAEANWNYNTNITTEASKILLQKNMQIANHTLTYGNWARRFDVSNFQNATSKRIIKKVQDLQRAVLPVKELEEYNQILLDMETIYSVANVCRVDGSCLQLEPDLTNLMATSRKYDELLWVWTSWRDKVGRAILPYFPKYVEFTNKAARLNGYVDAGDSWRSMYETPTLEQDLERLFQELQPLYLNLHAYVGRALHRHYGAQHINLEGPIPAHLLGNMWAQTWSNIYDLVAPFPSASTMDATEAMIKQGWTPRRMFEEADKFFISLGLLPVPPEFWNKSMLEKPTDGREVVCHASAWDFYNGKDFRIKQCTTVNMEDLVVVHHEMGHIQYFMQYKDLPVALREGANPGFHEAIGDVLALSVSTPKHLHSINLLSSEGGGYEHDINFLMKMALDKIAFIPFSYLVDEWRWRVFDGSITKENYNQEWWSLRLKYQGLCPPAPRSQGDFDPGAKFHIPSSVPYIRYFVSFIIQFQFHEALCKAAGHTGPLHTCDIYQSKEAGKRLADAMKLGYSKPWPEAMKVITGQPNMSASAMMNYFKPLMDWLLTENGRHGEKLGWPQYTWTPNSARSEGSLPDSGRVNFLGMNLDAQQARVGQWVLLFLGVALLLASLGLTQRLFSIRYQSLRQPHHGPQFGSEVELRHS
# Papain = target: T4, Papain (Carica papaya, UniProt P00784); assay: Inhibitory activity against papain; No inhibition at the highest concentration tested (400 uM)
# T4 sequence (P00784 whole entry): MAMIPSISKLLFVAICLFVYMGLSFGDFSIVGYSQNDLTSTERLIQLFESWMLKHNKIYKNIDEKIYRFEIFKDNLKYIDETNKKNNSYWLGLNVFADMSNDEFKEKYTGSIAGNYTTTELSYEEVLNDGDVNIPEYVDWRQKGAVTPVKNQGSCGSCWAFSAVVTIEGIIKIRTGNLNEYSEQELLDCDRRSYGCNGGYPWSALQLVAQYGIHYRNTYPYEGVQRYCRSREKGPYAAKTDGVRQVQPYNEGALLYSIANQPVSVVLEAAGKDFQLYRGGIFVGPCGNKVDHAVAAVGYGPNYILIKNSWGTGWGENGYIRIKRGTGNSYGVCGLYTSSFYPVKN
# Cathepsin G = target: T5, Cathepsin G (Homo sapiens, UniProt P08311); assay: Inhibitory activity against human cathepsin G.
# T5 sequence (P08311 whole entry): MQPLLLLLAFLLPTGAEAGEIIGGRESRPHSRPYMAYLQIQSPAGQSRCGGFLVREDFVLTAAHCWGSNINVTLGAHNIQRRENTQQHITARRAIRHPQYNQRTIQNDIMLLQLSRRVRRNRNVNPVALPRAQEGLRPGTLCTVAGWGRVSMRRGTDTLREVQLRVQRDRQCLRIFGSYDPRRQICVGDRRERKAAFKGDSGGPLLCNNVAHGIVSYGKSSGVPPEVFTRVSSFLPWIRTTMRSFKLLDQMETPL
# Serine protease 1 = target: T6, Serine protease 1 (Bos taurus, UniProt P00760); assay: Inhibitory activity against bovine trypsin; No inhibition at the highest concentration tested (400 uM)
# T6 sequence (P00760 whole entry): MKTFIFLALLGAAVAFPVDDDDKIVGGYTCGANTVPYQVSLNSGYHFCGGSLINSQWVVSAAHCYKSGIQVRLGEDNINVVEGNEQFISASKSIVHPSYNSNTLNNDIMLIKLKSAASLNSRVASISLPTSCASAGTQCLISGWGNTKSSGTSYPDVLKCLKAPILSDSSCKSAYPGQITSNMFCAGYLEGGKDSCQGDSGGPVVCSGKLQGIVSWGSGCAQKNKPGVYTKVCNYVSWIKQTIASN
# Prothrombin = Prothrombin (Homo sapiens, UniProt P00734); assay: Inhibitory activity against human thrombin mediated hydrolysis of the synthetic substrate […]; No inhibition at the highest concentration tested (400 uM)
# Acetylcholinesterase = Acetylcholinesterase (Electrophorus electricus, UniProt O42275); assay: Inhibitory activity against electric eel Acetylcholinesterase; No inhibition at the highest concentration tested (400 uM)
# Chain of Acetylcholinesterase (O42275 whole entry): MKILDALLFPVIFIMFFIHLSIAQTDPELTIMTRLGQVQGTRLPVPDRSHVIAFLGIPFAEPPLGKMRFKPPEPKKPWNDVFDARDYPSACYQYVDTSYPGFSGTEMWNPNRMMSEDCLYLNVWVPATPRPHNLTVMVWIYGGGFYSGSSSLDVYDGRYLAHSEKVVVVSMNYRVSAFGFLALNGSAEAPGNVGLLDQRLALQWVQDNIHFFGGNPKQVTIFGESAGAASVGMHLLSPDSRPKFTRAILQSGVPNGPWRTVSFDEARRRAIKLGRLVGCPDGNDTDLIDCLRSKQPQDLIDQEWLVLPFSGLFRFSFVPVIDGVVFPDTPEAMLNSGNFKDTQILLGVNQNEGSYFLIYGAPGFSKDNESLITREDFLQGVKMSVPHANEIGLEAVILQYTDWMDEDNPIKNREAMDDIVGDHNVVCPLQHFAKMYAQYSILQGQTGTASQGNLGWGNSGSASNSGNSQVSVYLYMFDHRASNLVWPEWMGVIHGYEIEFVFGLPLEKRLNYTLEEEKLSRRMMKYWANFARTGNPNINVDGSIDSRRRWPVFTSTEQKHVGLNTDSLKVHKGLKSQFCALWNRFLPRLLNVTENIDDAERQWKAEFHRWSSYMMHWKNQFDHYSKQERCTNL
Structure (SMILES),Ki (Neutrophil elastase) [nM],other results
CC(C)C(NC(=O)Cn1c(-c2ccccc2)cc2c3cccc(C=O)c3nc-2c1O)C(=O)C(F)(F)F (configuration not stated),4.9,–
COC(=O)c1cccc2c3cc(-c4ccccc4)n(CC(=O)NC(C(=O)C(F)(F)F)C(C)C)c(O)c-3nc12 (configuration not stated),130,–
CC(C)C(NC(=O)Cn1ccc2c3ccccc3nc-2c1O)C(=O)C(F)(F)F (configuration not stated),290,Ki (Chymotrypsinogen A [1]): No inhibition
CC(C)C(NC(=O)Cn1c(-c2ccccc2)cc2c3cccc(OS(C)(=O)=O)c3nc-2c1O)C(=O)C(F)(F)F (configuration not stated),15,–
CC(C)C(NC(=O)Cn1c(-c2ccccc2)cc2c3cccc(O)c3nc-2c1O)C(=O)C(F)(F)F (configuration not stated),6.7,–
CC(C)c1cc2c3ccccc3nc-2c(O)n1CC(=O)NC(C(=O)C(F)(F)F)C(C)C (configuration not stated),54,Ratio [2]: 20; Ki (Chymotrypsinogen A [3]): 1100 nM
CC(C)C(NC(=O)Cn1c(-c2ccccc2)cc2c3cccc(C(=O)O)c3nc-2c1O)C(=O)C(F)(F)F (configuration not stated),–,Ki (Chymotrypsinogen A [3]): 43000 nM
COc1ccc2nc3c(O)n(CC(=O)NC(C(=O)C(F)(F)F)C(C)C)ccc-3c2c1 (configuration not stated),350,–
CC(C)C(NC(=O)Cn1c(-c2ccccc2)cc2c3cccc(C#N)c3nc-2c1O)C(=O)C(F)(F)F (configuration not stated),6.6,Ratio [2]: 27; Ki (Chymotrypsinogen A [3]): 180 nM
CC(C)C(NC(=O)Cn1ccc2c3ccc(C(=O)O)cc3nc-2c1O)C(=O)C(F)(F)F (configuration not stated),510,–
COc1ccc2[nH]c3c(c2c1)CCN(CC(=O)NC(C(=O)C(F)(F)F)C(C)C)C3=O (configuration not stated),1100,–
CC(C)c1cc2c3cccc(C(=O)O)c3nc-2c(O)n1CC(=O)NC(C(=O)C(F)(F)F)C(C)C (configuration not stated),19,–
CC(C)C(NC(=O)CN1CCc2c([nH]c3ccccc23)C1=O)C(=O)C(F)(F)F (configuration not stated),1100,–
CCOC(=O)c1ccc2c3ccn(CC(=O)NC(C(=O)C(F)(F)F)C(C)C)c(O)c-3nc2c1 (configuration not stated),340,–
COc1cccc2c3cc(-c4ccccc4)n(CC(=O)NC(C(=O)C(F)(F)F)C(C)C)c(O)c-3nc12 (configuration not stated),17,–
COP(=O)(OC)c1ccc2nc3c(O)n(CC(=O)NC(C(=O)C(F)(F)F)C(C)C)c(-c4ccccc4)cc-3c2c1 (configuration not stated),9.6,–
CC(C)C(NC(=O)CN1CCc2c([nH]c3ccc(Cl)cc23)C1=O)C(=O)C(F)(F)F (configuration not stated),1000,–
CC(C)c1cc2c3cccc(C#N)c3nc-2c(O)n1CC(=O)NC(C(=O)C(F)(F)F)C(C)C (configuration not stated),28,–
CC(C)C(NC(=O)CN1CCc2c([nH]c3c(C(=O)O)cccc23)C1=O)C(=O)C(F)(F)F (configuration not stated),27,–
COP(=O)(OC)c1cccc2c3cc(-c4ccccc4)n(CC(=O)NC(C(=O)C(F)(F)F)C(C)C)c(O)c-3nc12 (configuration not stated),52,Ratio [2]: 500; Ki (Chymotrypsinogen A [3]): 26000 nM
CC(C)C(NC(=O)Cn1c(-c2ccccc2)cc2c3ccccc3nc-2c1O)C(=O)C(F)(F)F (configuration not stated),6.1,Ratio [2]: 70; Ki (Chymotrypsinogen A [3]): 430 nM
CC(C)C(NC(=O)Cn1ccc2c3cccc(C(N)=O)c3nc-2c1O)C(=O)C(F)(F)F (configuration not stated),730,–
CC(C)C(NC(=O)Cn1ccc2c3cccc(C(=O)O)c3nc-2c1O)C(=O)C(F)(F)F (configuration not stated),22,Ki [4]: 94000 nM; Ki (Papain): No inhibition; Ki (Cathepsin G): 130000 nM; Ki (Serine protease 1): No inhibition; Ki (Prothrombin): No inhibition; Ki (Acetylcholinesterase): No inhibition; Ki (Chymotrypsinogen A [1]): No inhibition
COC(=O)Oc1cccc2c3cc(-c4ccccc4)n(CC(=O)NC(C(=O)C(F)(F)F)C(C)C)c(O)c-3nc12 (configuration not stated),24,–
CCOC(=O)c1cccc2c3ccn(CC(=O)NC(C(=O)C(F)(F)F)C(C)C)c(O)c-3nc12 (configuration not stated),2500,–
CC(C)C(NC(=O)Cn1ccc2c3cc(Cl)ccc3nc-2c1O)C(=O)C(F)(F)F (configuration not stated),210,–
